How the values were obtained:
[1] = biological target: T. gondii farnesyl pyrophosphate synthase (TgFPPS) (Toxoplasma gondii, UniProt Q197X6); format: biochemical; details: read-out: IC50 TgFPPS
[2] = biological target: T. cruzi farnesyl pyrophosphate synthase (TcFPPS) (Trypanosoma cruzi, UniProt Q8WS26); experiment: TcFPPS enzymatic activity inhibition assay; format: biochemical; details: read-out: IC50 TcFPPS; recombinant enzyme
[3] = system: T. gondii tachyzoites; experiment: T. gondii tachyzoites growth assay; format: cell-based, Toxoplasma gondii; details: read-out: IC50 T. gondii tachyzoites; growth inhibition of tachyzoites
[4] = system: T. cruzi amastigotes; experiment: T. cruzi amastigotes assay; format: cell-based, Trypanosoma cruzi
Outline: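 Vero cells gamma-irradiated (2,000 Rads), seeded at 3.4 × 10^4/well in RPMI + 10% FBS, overnight at 35 °C, 7% CO2. Infected 5 h with 3.4 × 10^5 tdTomato-expressing CL-strain trypomastigotes/well, washed, then serial test compound dilutions in quadruplicate. Controls were uninfected, drug-only and untreated-infected wells, plus benznidazole reference at 3.5 and 1.5 μM. Fluorescence read day 3 post-infection; IC50 by non-linear regression.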

[5] = system: T. cruzi; details: in vivo; cited from earlier work

| Structure (SMILES) | IC50 [1] [µM] | IC50 [2] [µM] | IC50 [3] [µM] | growth inhibition of T. cruzi intracellular amastigotes ([4]; at 10 μM) [% at 10 μM] | survival of T. cruzi-infected mice [5] | IC50 ([4]; Trypanosoma cruzi, Vero, 72 h, read-out: IC50 T. cruzi amastigotes) [µM] |
| --- | --- | --- | --- | --- | --- | --- |
| O=P(O)(O)C(F)P(=O)(O)O [Compound 35, 1-(Fluoromethylene)-1,1-bisphosphonic acid] | > 10 | > 1 | > 10 | – | – | – |
| CC(F)(P(=O)(O)O)P(=O)(O)O [Compound 36, 1-(Fluoroethylidene)-1,1-bisphosphonic acid] | > 10 | > 1 | > 10 | – | – | – |
| CCC(F)(P(=O)(O)O)P(=O)(O)O [Compound 37, 1-(Fluoro-n-propylidene)-1,1-bisphosphophonic acid] | > 10 | > 1 | > 10 | – | – | – |
| CCCC(F)(P(=O)(O)O)P(=O)(O)O [Compound 38, 1-(Fluoro-n-butylidene)-1,1-bisphosphonic acid] | > 10 | > 1 | > 10 | – | – | – |
| CCCCC(F)(P(=O)(O)O)P(=O)(O)O [Compound 39, 1-(Fluoro-n-pentylidene)-1,1-bisphosphonic] | 3.42 ± 1.67 | > 1 | > 10 | – | – | – |
| CCCCCC(F)(P(=O)(O)O)P(=O)(O)O [Compound 40, 1-(Fluoro-n-hexylidene)-1,1-bisphosphonic acid] | 0.16 ± 0.078 | > 1 | > 10 | – | – | – |
| CCCCCCC(F)(P(=O)(O)O)P(=O)(O)O [Compound 41, 1-(Fluoro-n-heptylidene)-1,1-bisphosphonic acid] | 0.241 ± 0.12 | > 1 | > 10 | – | – | – |
| CCCCCCCC(F)(P(=O)(O)O)P(=O)(O)O [Compound 42, 1-(Fluoro-n-octylidene)-1,1-bisphosphonic acid] | 0.616 ± 0.259 | > 1 | > 10 | – | – | – |
| CCCCCCCCC(F)(P(=O)(O)O)P(=O)(O)O [Compound 43, 1-(Fluoro-n-nonylidene)-1,1-bisphosphonic acid] | 0.035 ± 0.019 | > 1 | 2.67 | 13 | – | – |
| CCCCCCCCCC(F)(P(=O)(O)O)P(=O)(O)O [Compound 44, 1-(Fluoro-n-decylidene)-1,1-bisphosphonic acid] | 0.06 ± 0.006 | > 1 | > 10 | – | – | – |
| O=P(O)(O)C(O)(Cc1cccnc1)P(=O)(O)O [Risedronate, risedronate] | – | – | – | – | significantly increase survival | – |
| O=C(Cn1ccnc1[N+](=O)[O-])NCc1ccccc1 [benznidazole, reference compound] | – | – | – | – | – | 2.77 ± 0.488 |
